Experimental data from ChEMBL document CHEMBL1275301, “Antihypertensive activity of newer 1,4-dihydro-5-pyrimidine carboxamides: synthesis and pharmacological evaluation” (2010).
The source made the active and inactive calls. No cut-off for these calls is given here.

Columns and labels:
Rattus norvegicus [1] = assay: Antihypertensive activity against DOCA-salt induced hypertension in albino rat assessed as reduction in systolic blood pressure at 10 mg/kg, po after 300 mins by tail-cuff method; format: functional; settings: Artery, 5 h
Procedure, shortened: (§1)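 Rats given DOCA 20 mg/kg s.c. twice weekly in olive oil for 4 weeks, with 1% w/v NaCl as drinking water, reaching systolic 160–180 mm Hg. Rats were trained in restrainer and tail-cuff sessions. Compounds in 0.5% CMC were dosed at 10 mg/kg by oral feeding needle, with vehicle and nifedipine groups. BP was read before dosing and after, with the tail warmed at 37 °C for 2–5 min. Each compound was run three times in one week and readings averaged.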

Rattus norvegicus [2] = assay: Antihypertensive activity against DOCA-salt induced hypertension in albino rat assessed as reduction in systolic blood pressure at 10 mg/kg, po after 60 mins by tail-cuff method; format: functional; settings: Artery, 1 h; procedure, shortened: as §1
Rattus norvegicus [3] = assay: Antihypertensive activity against DOCA-salt induced hypertension in albino rat assessed as reduction in systolic blood pressure at 10 mg/kg, po after 15 mins by tail-cuff method; format: functional; settings: Artery, 0.25 h; procedure, shortened: as §1
Rattus norvegicus [4] = assay: Antihypertensive activity against DOCA-salt induced hypertension in albino rat assessed as reduction in systolic blood pressure at 10 mg/kg, po after 30 mins by tail-cuff method; format: functional; settings: Artery, 0.5 h; procedure, shortened: as §1
Rattus norvegicus [5] = assay: Antihypertensive activity against DOCA-salt induced hypertension in albino rat assessed as reduction in systolic blood pressure at 10 mg/kg, po after 120 mins by tail-cuff method; format: functional; settings: Artery, 2 h; procedure, shortened: as §1
Rattus norvegicus [6] = assay: Antihypertensive activity against DOCA-salt induced hypertension in albino rat assessed as reduction in systolic blood pressure at 10 mg/kg, po after 180 mins by tail-cuff method; format: functional; settings: Artery, 3 h; procedure, shortened: as §1
Rattus norvegicus [7] = assay: Antihypertensive activity against DOCA-salt induced hypertension in albino rat assessed as reduction in systolic blood pressure at 10 mg/kg, po up to 360 mins by tail-cuff method; format: functional, organism-based; set-up: dose 10 mg/kg; settings: Artery; procedure, shortened: as §1
Rattus norvegicus [8] = assay: Antihypertensive activity against DOCA-salt induced hypertension in albino rat assessed as reduction in systolic blood pressure at 10 mg/kg, po after 900 mins by tail-cuff method; format: functional; settings: Artery, 15 h; procedure, shortened: as §1
Rattus norvegicus [9] = assay: Antihypertensive activity against DOCA-salt induced hypertension in albino rat assessed as reduction in systolic blood pressure at 10 mg/kg, po after 360 mins by tail-cuff method; format: functional; settings: Artery, 6 h; procedure, shortened: as §1
Rattus norvegicus [10] = assay: Antihypertensive activity against DOCA-salt induced hypertension in albino rat assessed as reduction in systolic blood pressure at 10 mg/kg, po after 600 mins by tail-cuff method; format: functional; settings: Artery, 10 h; procedure, shortened: as §1
Rattus norvegicus [11] = assay: Antihypertensive activity against DOCA-salt induced hypertension in albino rat assessed as reduction in systolic blood pressure at 10 mg/kg, po after 240 mins by tail-cuff method; format: functional; settings: Artery, 4 h; procedure, shortened: as §1
Rattus norvegicus [12] = assay: Antihypertensive activity against DOCA-salt induced hypertension in albino rat assessed as reduction in systolic blood pressure at 10 mg/kg, po after 720 mins by tail-cuff method; format: functional; settings: Artery, 12 h; procedure, shortened: as §1

Row | Compound | inhibition in vivo at 10 mg/kg (Rattus norvegicus [1]) [%] | inhibition in vivo at 10 mg/kg (Rattus norvegicus [2]) [%] | inhibition in vivo at 10 mg/kg (Rattus norvegicus [3]) [%] | inhibition in vivo at 10 mg/kg (Rattus norvegicus [4]) [%] | inhibition in vivo at 10 mg/kg (Rattus norvegicus [5]) [%] | inhibition in vivo at 10 mg/kg (Rattus norvegicus [6]) [%] | Activity (Rattus norvegicus [7]) | inhibition in vivo at 10 mg/kg (Rattus norvegicus [8]) [%] | inhibition in vivo at 10 mg/kg (Rattus norvegicus [9]) [%] | inhibition in vivo at 10 mg/kg (Rattus norvegicus [10]) [%] | inhibition in vivo at 10 mg/kg (Rattus norvegicus [11]) [%] | inhibition in vivo at 10 mg/kg (Rattus norvegicus [12]) [%]
1 | CC1=C(C(=O)Nc2ccc(F)cc2)C(c2ccc([N+](=O)[O-])cc2)N=C(SCc2ccc(Cl)cc2)N1 (stereo unspecified) | 37.9 | 11.8 | 3.6 | 6.7 | 16 | 23.2 | Active | 16.9 | 39.7 | 28.2 | 33.3 | 22.2
2 | CC1=C(C(=O)Nc2ccc([N+](=O)[O-])cc2)C(c2cccc([N+](=O)[O-])c2)N=C(SCc2cccc(Cl)c2)N1 (stereo unspecified) | 21 | 8.2 | 2.6 | 4.1 | 12.4 | 14.9 | Active | 10.8 | 21.6 | 19 | 17.9 | 12.9
3 | CC1=C(C(=O)Nc2ccc([N+](=O)[O-])cc2)C(c2cccc([N+](=O)[O-])c2)N=C(SCc2ccc(F)cc2)N1 (stereo unspecified) | 27.2 | 7.2 | 2.6 | 4.1 | 13.4 | 17.5 | Active | 15.4 | 36.1 | 30.3 | 22.6 | 20.1
4 | CC1=C(C(=O)Nc2ccc([N+](=O)[O-])cc2)C(c2ccc(Br)cc2)N=C(SCc2cccc(Cl)c2)N1 (stereo unspecified) | 9.2 | 4.1 | 2.1 | 2.6 | 6.7 | 9.3 | Active | 2.6 | 7.2 | 5.1 | 11.8 | 2.6
5 | COc1ccc(C2N=C(SCc3ccc(F)cc3)NC(C)=C2C(=O)Nc2ccc(Br)cc2)cc1 (stereo unspecified) | 26.2 | 8.7 | 3.6 | 6.2 | 12.9 | 17 | Active | 15.4 | 33.5 | 24.1 | 22.1 | 19.1
6 | COc1ccc(C2N=C(SCc3ccccc3)NC(C)=C2C(=O)Nc2ccc(Br)cc2)cc1 (stereo unspecified) | 16.4 | 5.6 | 1 | 2.6 | 8.2 | 10.3 | Active | 5.6 | 18.6 | 11.3 | 13.3 | 7.2
7 | CC1=C(C(=O)Nc2ccc([N+](=O)[O-])cc2)C(c2cccc([N+](=O)[O-])c2)N=C(SCc2ccc(Cl)cc2)N1 (stereo unspecified) | 24.1 | 6.7 | 2.1 | 3.1 | 12.4 | 14.9 | Active | 12.3 | 33 | 26.2 | 20 | 15.5
8 | CC1=C(C(=O)Nc2ccc([N+](=O)[O-])cc2)C(c2ccc(Br)cc2)N=C(SCc2ccc(Cl)cc2)N1 (stereo unspecified) | 37.9 | 10.8 | 3.1 | 6.2 | 13.9 | 19.1 | Active | 19 | 39.2 | 34.4 | 29.7 | 29.4
